Screening results (PubChem)
In the library only some 5.9% were active in any assay of this set; here they are far more common.
Pf Dd2 growth: P. falciparum Dd2 growth inhibition | SYBR Green, 72 h; active compounds read low | activity change, % at 10 µM | 94,000 compounds, 2.3% hits | AID 1159554; in the data active = activity change below about -80%; inconclusive = no clear call, values can overlap the other calls
IDH1 mut inh: inhibitors of human IDH1 R132H. IDH1 R132H reductase, diaphorase/resazurin fluorescence, 60 min. AID 624101. O75874. inhibition, % at 10 µM. 70,000 compounds, 0.18% hits; in the data active = inhibition above about 34%; inconclusive = no clear call, values can overlap the other calls; inactive = below about 11%;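 also: 0% = DMSO and 100% = no enzyme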
Target sequence (O75874 whole entry R132H): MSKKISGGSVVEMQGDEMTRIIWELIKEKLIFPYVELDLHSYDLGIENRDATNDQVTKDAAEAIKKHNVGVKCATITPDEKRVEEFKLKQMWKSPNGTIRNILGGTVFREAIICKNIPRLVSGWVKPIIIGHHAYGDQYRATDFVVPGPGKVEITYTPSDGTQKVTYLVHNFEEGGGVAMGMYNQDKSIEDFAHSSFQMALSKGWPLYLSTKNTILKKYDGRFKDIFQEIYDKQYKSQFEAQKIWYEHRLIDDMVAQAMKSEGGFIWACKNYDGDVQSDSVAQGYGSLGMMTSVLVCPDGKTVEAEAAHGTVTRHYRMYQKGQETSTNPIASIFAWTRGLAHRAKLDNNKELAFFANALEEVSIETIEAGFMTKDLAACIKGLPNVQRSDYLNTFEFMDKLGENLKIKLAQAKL
T cruzi growth-1: T. cruzi proliferation inhibition. T. cruzi beta-gal in NIH3T3, GalScreen luminescence, 90 h. inhibition, % at 8.34 µM. 77,000 compounds, 5.9% hits. AID 624255;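 active = mean inhibition above about 93%, with at least 55% of replicates each passing it, limit read from the data, passing the limit was not always enough; inconclusive = only one of those two conditions holds; inactive = neither condition holds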
KDM4C inh: KDM4C (human) demethylase inhibition | Q9H3R0 | GST-KDM4C 2-372, H3K9me3 peptide, LANCE TR-FRET | inhibition, % at 12.5 µM | 96,000 compounds, 0.15% hits;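 active = mean replicate inhibition above about 25%, with at least 55% of replicates also reaching it, limit read from the data, passing the limit was not always enough; inconclusive = only one of those two conditions met; inactive = neither condition met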
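Material: N-terminal GST-fused human GASC-1 (KDM4C) fragment, residues 2-372. Input: 10 nM enzyme. Incubation: enzyme reaction 30 min, then detection 60 min, both room temperature. Doses: one test concentration per compound. Read-out basis: inhibition from TR-FRET ratio decrease. Detection: LANCE TR-FRET, excitation 340 nm, emissions 618 and 671 nm.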
T cruzi growth-2: Trypanosoma cruzi proliferation inhibition; inhibition, % at 8.35 µM; 5,600 compounds, 72% hits; shares compounds with T cruzi growth-1; T. cruzi beta-gal in NIH3T3, GalScreen luminescence, 90 h;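 active = mean replicate inhibition above about 95% and at least 55% of replicates individually reaching it, limit read from the data; inconclusive = only one of the two criteria is met; inactive = neither criterion is met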
T cruzi growth-3: Trypanosoma cruzi proliferation inhibition; inhibition, % at 2.09 µM; AID 651740; 5,600 compounds, 21% hits; shares compounds with T cruzi growth-1; T. cruzi beta-gal in NIH3T3, GalScreen luminescence, 90 h;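 active = mean inhibition above about 95%, with at least 55% of replicates also reaching it, limit read from the data; inconclusive = meets just one of the two conditions; inactive = meets neither condition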;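 also: plate controls were neutral control median for no effect and positive control median for full effect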
NIH3T3 tox: kills mouse NIH/3T3 fibroblasts. shares compounds with T cruzi growth-1. NIH/3T3 viability, CellTiter-Glo ATP luminescence, 90 h. cytotoxicity (signal decrease), % at 8.35 µM. 5,600 compounds, 14% hits;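 active = mean signal decrease across replicates above about 35% based on untreated-well scatter, with enough replicates individually passing, limit read from the data; inconclusive = no rule stated though some were filed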;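 also: 0% = median of neutral control wells and 100% = median of positive control wells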
NIH3T3 tox 2: NIH/3T3 (mouse) viability loss; shares compounds with T cruzi growth-1; NIH/3T3 viability, CellTiter-Glo ATP luminescence, 90 h; inhibition, % at 24.9 µM; 5,600 compounds, 56% hits;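 active = mean loss of cell viability signal at or above a set limit, and enough replicates individually reaching it; inconclusive = meets only the mean limit or only the replicate share; inactive = meets neither condition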;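 also: 0% = median of neutral control wells and 100% = median of positive control wells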
* marks the source's active call; other numbers are inactive results.

Results for CCCCCCC/C=N/NC(=O)CCCCC(=O)NO ?
IDH1 mut inh: 0

Results for C[C@@H]1CN([C@@H](C)CO)C(=O)c2cc(C3=CCCCC3)cnc2O[C@@H]1CN(C)Cc1ccccc1 ?
Pf Dd2 growth: 13; IDH1 mut inh: -1; T cruzi growth-1: inconclusive; KDM4C inh: 0; T cruzi growth-2: 100*; T cruzi growth-3: 33; NIH3T3 tox: -9; NIH3T3 tox 2: 48*

Results for O=C(Cc1ccccc1[N+](=O)[O-])Nc1cc(Cl)ccc1Oc1ccccc1 ?
IDH1 mut inh: 0

What do the screens show for `Cc1noc(C)c1NC(=O)Nc1ccc2c(c1)C(=O)N(C)[C@H]1CC[C@@H](CC(=O)N[C@H]3CCN(Cc4ccccc4)C3)O[C@@H]1CO2`?
Pf Dd2 growth: 18; T cruzi growth-1: 104*; KDM4C inh: 1; T cruzi growth-2: -23; T cruzi growth-3: 14; NIH3T3 tox: 0; NIH3T3 tox 2: -7

What do the screens show for `c1ccc(CCc2nn3c(COc4ccccc4)nnc3s2)cc1`?
IDH1 mut inh: -1

What do the screens show for `C[C@H]1CN([C@@H](C)CO)S(=O)(=O)c2ccc(-c3cccnc3)cc2O[C@@H]1CN(C)Cc1ccncc1`?
Pf Dd2 growth: -2; IDH1 mut inh: 23; T cruzi growth-1: inconclusive; KDM4C inh: -2; T cruzi growth-2: 101*; T cruzi growth-3: 63; NIH3T3 tox: 12; NIH3T3 tox 2: 28*

Results for CC(C)CC#Cc1ccc2c(c1)O[C@H](CN(C)Cc1cccnc1)[C@@H](C)CN([C@H](C)CO)S2(=O)=O ?
IDH1 mut inh: 3; T cruzi growth-1: 96*; KDM4C inh: 1; T cruzi growth-2: 104*; T cruzi growth-3: 100*; NIH3T3 tox: 16; NIH3T3 tox 2: 104*

How did CCCNC(=O)N1[C@H](C#N)[C@H](c2ccc(C3=CCCCC3)cc2)[C@@H]1CO do in these assays?
Pf Dd2 growth: inconclusive; T cruzi growth-1: 99*; T cruzi growth-2: 101*; T cruzi growth-3: 116*; NIH3T3 tox: 22; NIH3T3 tox 2: 33*

Results for O=C(Nc1cccc(Cn2cccn2)c1)c1cc(-c2ccncc2)nc2ccc(Br)cc12 ?
IDH1 mut inh: 0

What do the screens show for `OC[C@@H]1[C@@H](c2ccc(C#Cc3ccccc3)cc2)[C@H]2CN(Cc3cncnc3)CCCCN12`?
Pf Dd2 growth: -32; T cruzi growth-1: 70; KDM4C inh: -1

How did CCCN(C)C[C@@H]1Oc2cc(C#CCC(C)C)ccc2S(=O)(=O)N([C@@H](C)CO)C[C@@H]1C do in these assays?
Pf Dd2 growth: -26; IDH1 mut inh: -1; T cruzi growth-1: 108*; KDM4C inh: 0; T cruzi growth-2: 110*; T cruzi growth-3: 110*; NIH3T3 tox: 14; NIH3T3 tox 2: 104*

How did COc1cc(-c2oc3cc(O)cc(O)c3c(=O)c2OC2OC(CO)C(O)C(O)C2O)ccc1O (stereo unspecified) do in these assays?
IDH1 mut inh: -1
